Assay results reported in ChEMBL document CHEMBL1131162, “Bisquinolines. 2. Antimalarial N,N-bis(7-chloroquinolin-4-yl)heteroalkanediamines” (J Med Chem, 1998).

Tests used:
[1] = tested on: Mus musculus; assay: (§1) Number of Plasmodium berghei infected mice died on day 7 at 40 mg/kg; type: functional
Outline: (§2)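 Male mice infected with drug-sensitive P. berghei KBG 173; single subcutaneous dose given 3 days postinfection, five mice per dose; survival followed, with cure (C) meaning survival to 60 days postinfection and deaths 0–2 days after treatment scored as toxicity (T).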

[2] = tested on: Mus musculus; assay: (§3) Number of Plasmodium berghei infected mice died on day 8 at 160 mg/kg; type: functional; outline: as §2
[3] = tested on: Mus musculus; assay: Number of Plasmodium berghei infected mice cured after administration of 640 mg/kg; type: functional
[4] = tested on: Mus musculus; assay: Number of Plasmodium berghei infected mice died on day 13 at 40 mg/kg; type: functional; outline: as §2
[5] = tested on: Plasmodium falciparum; assay: In vitro antimalarial activity against chloroquine-resistant Plasmodium falciparum W2; type: functional, organism-based
[6] = tested on: Plasmodium falciparum; assay: In vitro inhibition of hematin polymerization in Plasmodium falciparum; type: functional
[7] = tested on: Plasmodium falciparum; assay: Antimalarial activity against Plasmodium falciparum D6 in vitro.; type: functional, organism-based
[8] = tested on: Mus musculus; assay: Number of Plasmodium berghei infected mice died on day 9 at 40 mg/kg; type: functional
[9] = tested on: Mus musculus; assay: Number of Plasmodium berghei infected mice cured after administration of 160 mg/kg dose; type: functional
[10] = tested on: Mus musculus; assay: Number of Plasmodium berghei infected mice died on day 24 at 640 mg/kg; type: functional; outline: as §2
[11] = tested on: Mus musculus; assay: Number of Plasmodium berghei infected mice died on day 13 at 640 mg/kg; type: functional; outline: as §2
[12] = tested on: Mus musculus; assay: Number of Plasmodium berghei infected mice died on day 8 at 40 mg/kg; type: functional; outline: as §2
[13] = tested on: Mus musculus; assay: Number of Plasmodium berghei infected mice died on day 10 at 160 mg/kg; type: functional; outline: as §2
[14] = tested on: Mus musculus; assay: as §3; type: functional; remark: listed apart in the source
[15] = tested on: Mus musculus; assay: Number of Plasmodium berghei infected mice died on day 18 at 160 mg/kg; type: functional; outline: as §2
[16] = tested on: Plasmodium falciparum; assay: Inhibition of hematin polymerization in Plasmodium falciparum; type: functional
[17] = tested on: Mus musculus; assay: as §1; type: functional; remark: listed apart in the source
[18] = tested on: Mus musculus; assay: Number of Plasmodium berghei infected mice died on day 9 at 160 mg/kg; type: functional; outline: as §2
[19] = tested on: Mus musculus; assay: Number of Plasmodium berghei infected mice died on day 10 at 40 mg/kg; type: functional; outline: as §2
[20] = tested on: Mus musculus; assay: Number of Plasmodium berghei infected mice died on day 14 at 640 mg/kg; type: functional; outline: as §2
[21] = tested on: Mus musculus; assay: Number of Plasmodium berghei infected mice died on day 29 at 640 mg/kg; type: functional; outline: as §2
[22] = tested on: Mus musculus; assay: Number of Plasmodium berghei infected mice died on day 16 at 640 mg/kg; type: functional; outline: as §2
[23] = tested on: Mus musculus; assay: Number of Plasmodium berghei infected mice died on day 11 at 40 mg/kg; type: functional; outline: as §2
[24] = tested on: Mus musculus; assay: (§4) Number of Plasmodium berghei infected mice died on day 12 at 640 mg/kg; type: functional
[25] = tested on: Mus musculus; assay: Number of Plasmodium berghei infected mice died on day 13 at 160 mg/kg; type: functional; outline: as §2
[26] = tested on: Mus musculus; assay: Number of Plasmodium berghei infected mice died on day 33 at 640 mg/kg; type: functional; outline: as §2
[27] = tested on: Mus musculus; assay: Number of Plasmodium berghei infected mice cured after administration of the dose 640 mg/kg; type: functional; outline: as §2
[28] = tested on: Mus musculus; assay: (§5) Number of Plasmodium berghei infected mice died on day 6 at 40 mg/kg; type: functional; outline: as §2
[29] = tested on: Mus musculus; assay: Number of Plasmodium berghei infected mice died on day 16 at 160 mg/kg; type: functional; outline: as §2
[30] = tested on: Mus musculus; assay: (§6) Number of Plasmodium berghei infected mice died on day 6 at 160 mg/kg; type: functional; outline: as §2
[31] = tested on: Mus musculus; assay: Number of Plasmodium berghei infected mice died on day 7 at 160 mg/kg; type: functional; outline: as §2
[32] = tested on: Mus musculus; assay: Number of Plasmodium berghei infected mice died on day 7 at 640 mg/kg; type: functional; outline: as §2
[33] = tested on: Mus musculus; assay: Number of Plasmodium berghei infected mice died on day 14 at 160 mg/kg; type: functional; outline: as §2
[34] = tested on: Mus musculus; assay: Number of Plasmodium berghei infected mice died on day 19 at 640 mg/kg; type: functional; outline: as §2
[35] = tested on: Mus musculus; assay: Number of Plasmodium berghei infected mice died on day 12 at 160 mg/kg; type: functional; outline: as §2
[36] = tested on: Mus musculus; assay: Number of Plasmodium berghei infected mice cured after administration of a compound dose 640 mg/kg; type: functional
[37] = tested on: Mus musculus; assay: Number of Plasmodium berghei infected mice died on day 6 at 640 mg/kg; type: functional
[38] = tested on: Mus musculus; assay: as §5; type: functional; remark: listed apart in the source
[39] = tested on: Mus musculus; assay: as §6; type: functional; remark: listed apart in the source
[40] = tested on: Mus musculus; assay: Number of Plasmodium berghei infected mice died on day 12 at 40 mg/kg; type: functional; outline: as §2
[41] = tested on: Mus musculus; assay: Number of Plasmodium berghei infected mice died on day 17 at 160 mg/kg; type: functional; outline: as §2
[42] = tested on: Mus musculus; assay: Number of Plasmodium berghei infected mice died on day 18 at 640 mg/kg; type: functional; outline: as §2
[43] = tested on: Mus musculus; assay: Number of Plasmodium berghei infected mice died on day 20 at 640 mg/kg; type: functional; outline: as §2
[44] = tested on: Mus musculus; assay: Number of Plasmodium berghei infected mice died on day 22 at 640 mg/kg; type: functional; outline: as §2
[45] = tested on: Mus musculus; assay: Number of Plasmodium berghei infected mice died at 160 mg/kg; Curative; type: functional; outline: as §2
[46] = tested on: Mus musculus; assay: Number of Plasmodium berghei infected mice died at 640 mg/kg; Curative; type: functional; outline: as §2
[47] = tested on: Mus musculus; assay: as §4; type: functional; outline: as §2; remark: listed apart in the source
[48] = tested on: Mus musculus; assay: Number of Plasmodium berghei infected mice died on day 26 at 160 mg/kg; type: functional; outline: as §2
[49] = tested on: Mus musculus; assay: Number of Plasmodium berghei infected mice died on day 11 at 160 mg/kg; type: functional
[50] = tested on: Mus musculus; assay: Number of Plasmodium berghei infected mice died on day 25 at 640 mg/kg; type: functional; outline: as §2
[51] = tested on: Mus musculus; assay: Number of Plasmodium berghei infected mice died on day 14 at 40 mg/kg; type: functional; outline: as §2
[52] = tested on: Mus musculus; assay: Number of Plasmodium berghei infected mice died on day 20 at 160 mg/kg; type: functional; outline: as §2
[53] = tested on: Mus musculus; assay: Number of Plasmodium berghei infected mice died at 640 mg/kg; Toxic; type: functional; outline: as §2
[54] = tested on: Mus musculus; assay: Number of Plasmodium berghei infected mice died on day 15 at 40 mg/kg; type: functional; outline: as §2
[55] = tested on: Mus musculus; assay: Number of Plasmodium berghei infected mice died at 40 mg/kg; Curative; type: functional; outline: as §2
[56] = tested on: Mus musculus; assay: Number of Plasmodium berghei infected mice died on day 16 at 40 mg/kg; type: functional; outline: as §2
[57] = tested on: Mus musculus; assay: Number of Plasmodium berghei infected mice died on day 23 at 160 mg/kg; type: functional; outline: as §2

SMILES | Number [1] | IC50 [5] [µM] | IC50 [6] [µM] | IC50 [7] [µM] | Number [8] | Number [11] | Number [12] | Number [13] | Number [15] | IC50 [16] [µM] | Number [17] | Number [20] | Number [25] | further results
Clc1ccc2c(NCCOCCOCCNc3ccnc4cc(Cl)ccc34)ccnc2c1 | 2 | 0.0099 | 15 | 0.0025 | 2 |  |  |  |  |  |  |  |  | Number [2]: 3; Number [3]: 1; Number [4]: 1; Number [9]: 1
Clc1ccc2c(NCCOCCNc3ccnc4cc(Cl)ccc34)ccnc2c1 |  | 0.089 |  | 0.016 |  | 2 | 3 | 1 | 1 | 20 | 1 | 1 |  | Number [10]: 1; Number [14]: 1; Number [18]: 2; Number [19]: 1; Number [21]: 1
CN(CCCNc1ccnc2cc(Cl)ccc12)CCCNc1ccnc2cc(Cl)ccc12 |  | 0.0028 |  | 0.0059 | 2 | 1 | 2 |  | 2 | 8 |  | 1 | 3 | Number [22]: 1; Number [23]: 1; Number [24]: 1; Number [26]: 1
Clc1ccc2c(N3CCN(CN4CCN(c5ccnc6cc(Cl)ccc56)CC4)CC3)ccnc2c1 | 4 | > 1 | > 2500 | > 1 |  |  |  | 1 |  |  |  |  |  | Number [27]: 3; Number [28]: 1; Number [29]: 1; Number [18]: 3
Clc1ccc2c(NCCCCCCNCCCCCCNc3ccnc4cc(Cl)ccc34)ccnc2c1 | 1 | 0.0054 | 7 | 0.011 |  |  |  |  |  |  |  |  |  | Number [28]: 4; Number [30]: 2; Number [31]: 3; Number [32]: 5
Clc1ccc2c(NCCCOCCOCCOCCCNc3ccnc4cc(Cl)ccc34)ccnc2c1 |  | 0.048 | 20 | 0.024 | 3 |  | 1 |  |  |  |  | 1 | 1 | Number [33]: 2; Number [34]: 1; Number [23]: 1; Number [35]: 2; Number [36]: 3
Clc1ccc2c(NCCCNCCNc3ccnc4cc(Cl)ccc34)ccnc2c1 |  | 0.007 |  | 0.026 |  |  |  |  |  | 16 | 1 |  |  | Number [37]: 5; Number [38]: 4; Number [39]: 5
Clc1ccc2c(NCCN3CCN(c4ccnc5cc(Cl)ccc45)CC3)ccnc2c1 |  | 0.009 |  | 0.0012 | 1 |  | 1 |  |  | 5 |  |  | 3 | Number [40]: 1; Number [41]: 1; Number [22]: 1; Number [33]: 1; Number [4]: 2; Number [42]: 1; Number [43]: 1; Number [44]: 1; Number [45]: 1; Number [46]: 1
Clc1ccc2c(NCCCOCCCCOCCCNc3ccnc4cc(Cl)ccc34)ccnc2c1 |  | 0.021 |  | 0.022 | 2 | 2 | 1 | 2 |  | 19 | 1 |  |  | Number [47]: 3; Number [48]: 1; Number [35]: 1; Number [19]: 1; Number [49]: 1
CCN(CC)CCCC(C)Nc1ccnc2cc(Cl)ccc12 (stereo not drawn) [CHLOROQUINE] |  |  |  |  |  |  |  |  | 1 |  |  |  |  | Number [40]: 1; Number [50]: 1; Number [51]: 2; Number [52]: 1; Number [45]: 1; Number [53]: 3; Number [54]: 1; Number [29]: 1; Number [55]: 1; Number [56]: 1; Number [57]: 1
